Screens deposited in PubChem BioAssay by Broad Institute.
Shown are actives, neighbours in structure and some others; about 5.8% of the full set was active somewhere.
GASC1 inh: inhibitors of GASC-1 (KDM4C) histone demethylase, primary screen, biochemical, single concentration HTS; Lysine-specific demethylase 4C (Homo sapiens), Q9H3R0; GST-KDM4C 2-372, H3K9me3 peptide, LANCE TR-FRET; inhibition, % at 12.5 µM; 96,000 compounds, 0.15% hits; AID 720574, 2013;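 active = mean replicate inhibition above about 25%, with at least 55% of replicates also reaching it, limit read from the data, passing the limit was not always enough; inconclusive = only one of those two conditions met; inactive = neither condition met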
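Material: GST-tagged GASC-1 (JMJD2C) catalytic fragment, aa 2-372. Input: enzyme final amount 10 nM. Medium: HEPES buffer, pH 7.5, plus ascorbate. Reagent: H3K9me3 peptide substrate, Fe(II), 2-oxoglutarate. Doses: single dose. Times: reaction 30 min RT, detection step 1 h RT. Measured by: LANCE TR-FRET. Evaluation: Fall in 671/618 emission ratio as inhibition.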
Pf Dd2 growth: P. falciparum Dd2 growth inhibitors, primary screen, SYBR Green fluorescence, single dose replicates; 72 h; stronger effect = lower value; activity change, % at 10 µM; 94,000 compounds, 2.3% hits; AID 1159554, 2015; in the data active = activity change below about -80%; inconclusive = no clear call, values can overlap the other calls
T cruzi growth-1: T. cruzi intracellular proliferation inhibitors, primary screen, cell-based, beta-gal Tulahuen parasites, NIH3T3 host, luminescence | T. cruzi beta-gal in NIH3T3, GalScreen luminescence, 90 h | inhibition, % at 8.34 µM | 77,000 compounds, 5.9% hits;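 active = mean inhibition above about 93%, with at least 55% of replicates each passing it, limit read from the data, passing the limit was not always enough; inconclusive = only one of those two conditions holds; inactive = neither condition holds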
IDH1 R132H inh: inhibitors of IDH1 R132H reductase, primary screen, biochemical, plate reader, single point. Isocitrate dehydrogenase [NADP] cytoplasmic (Homo sapiens), O75874. inhibition, % at 10 µM. diaphorase/resazurin fluorescence, 60 min. AID 624101, 2012. 70,000 compounds, 0.18% hits; in the data active = inhibition above about 34%; inconclusive = no clear call, values can overlap the other calls; inactive = below about 11%;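 note: 0% = DMSO and 100% = no enzyme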
Target sequence (O75874 whole entry R132H): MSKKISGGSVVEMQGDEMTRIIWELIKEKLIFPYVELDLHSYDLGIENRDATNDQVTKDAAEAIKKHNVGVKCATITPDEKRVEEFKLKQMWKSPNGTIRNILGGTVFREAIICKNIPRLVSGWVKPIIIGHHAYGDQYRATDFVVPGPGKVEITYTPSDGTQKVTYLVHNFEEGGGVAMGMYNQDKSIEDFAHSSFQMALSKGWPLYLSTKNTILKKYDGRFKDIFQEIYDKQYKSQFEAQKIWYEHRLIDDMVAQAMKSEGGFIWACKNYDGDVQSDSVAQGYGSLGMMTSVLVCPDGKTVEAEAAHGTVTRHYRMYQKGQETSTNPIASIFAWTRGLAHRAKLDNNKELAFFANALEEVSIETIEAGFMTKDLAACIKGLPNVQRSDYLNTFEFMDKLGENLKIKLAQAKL
T cruzi growth-2: T. cruzi intracellular proliferation inhibitors, confirmation, cell-based, NIH3T3 host, beta-gal parasite, luminescence, cherry-pick; shares compounds with T cruzi growth-1; T. cruzi beta-gal in NIH3T3, GalScreen luminescence, 90 h; inhibition, % at 8.35 µM; 5,600 compounds, 72% hits;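 active = mean replicate inhibition above about 95% and at least 55% of replicates individually reaching it, limit read from the data; inconclusive = only one of the two criteria is met; inactive = neither criterion is met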
T cruzi growth-3: inhibitors of intracellular T. cruzi replication, confirmation, NIH3T3 host cells, beta-gal parasites, cherry-pick, set 2; shares compounds with T cruzi growth-1; T. cruzi beta-gal in NIH3T3, GalScreen luminescence, 90 h; inhibition, % at 2.09 µM; 5,600 compounds, 21% hits; AID 651740, 2012;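 active = mean inhibition above about 95%, with at least 55% of replicates also reaching it, limit read from the data; inconclusive = meets just one of the two conditions; inactive = meets neither condition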;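 note: plate controls were neutral control median for no effect and positive control median for full effect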
NIH3T3 tox: cytotoxicity in mouse NIH/3T3 fibroblasts, confirmation, cytotoxicity control for T. cruzi proliferation inhibitor project, cell-based, cherry-pick, single point. shares compounds with T cruzi growth-1. NIH/3T3 viability, CellTiter-Glo ATP luminescence, 90 h. cytotoxicity (signal decrease), % at 8.35 µM. 5,600 compounds, 14% hits;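 active = mean signal decrease across replicates above about 35% based on untreated-well scatter, with enough replicates individually passing, limit read from the data; inconclusive = no rule stated though some were filed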;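 note: 0% = median of neutral control wells and 100% = median of positive control wells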
NIH3T3 tox 2: NIH/3T3 fibroblast cytotoxicity, confirmation, cytotoxicity control, cell-based, cherry-pick, single point, set 2. inhibition, % at 24.9 µM. shares compounds with T cruzi growth-1. 5,600 compounds, 56% hits. NIH/3T3 viability, CellTiter-Glo ATP luminescence, 90 h;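 active = mean loss of cell viability signal at or above a set limit, and enough replicates individually reaching it; inconclusive = meets only the mean limit or only the replicate share; inactive = meets neither condition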;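 note: 0% = median of neutral control wells and 100% = median of positive control wells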
Active calls of the source: *; u = inconclusive; x = no result shown.

SMILES	GASC1 inh	Pf Dd2 growth	T cruzi growth-1	IDH1 R132H inh	T cruzi growth-2	T cruzi growth-3	NIH3T3 tox	NIH3T3 tox 2
C[C@H](CO)N1C[C@H](C)[C@@H](CN(C)C(=O)Nc2ccc3c(c2)OCO3)Oc2ncc(-c3cncnc3)cc2C1=O	15	-1	104*	5	15	-25	-6	8
C[C@H]1CN([C@@H](C)CO)C(=O)Cc2cc(NC(=O)C3CCCCC3)ccc2O[C@H]1CN(C)Cc1ccncc1	1	-8	21	2	x	x	x	x
O=C(Nc1ccccc1F)N1CC(=O)N2[C@H](CO)[C@H](c3ccc(-c4ccccc4)cc3)[C@@H]2C1	-1	-6	x	x	x	x	x	x
C[C@H](CO)N1C[C@H](C)[C@@H](CN(C)C(=O)c2ccccn2)Oc2cc(Br)ccc2S1(=O)=O	0	21	13	x	x	x	x	x
C[C@@H]1CN([C@@H](C)CO)S(=O)(=O)c2ccc(Br)cc2O[C@@H]1CN(C)S(=O)(=O)c1ccc(F)cc1	x	-11	34	1	x	x	x	x
C[C@@H]1CCCCO[C@@H](CN(C)Cc2ccc(C(F)(F)F)cc2)[C@H](C)CN([C@@H](C)CO)C(=O)c2cc(NC(=O)C3CCCCC3)ccc2O1	-1	-43	114*	2	102*	112*	10	15
COc1ccccc1C#Cc1ccc([C@@H]2[C@H](CO)N3CCCCN(C(=O)C4CCC4)C[C@@H]23)cc1	0	-15	87	x	x	x	x	x
CC=Cc1ccc2n(c1=O)C[C@@H]1[C@@H](CO)[C@H](C(=O)N(C)C)N(CC3CCCC3)[C@H]21 (mixture of isomers)	6	11	x	x	x	x	x	x
N#C[C@@H]1[C@@H](c2ccccc2C2=CCCCC2)[C@H](CO)N1C(=O)c1cccc(F)c1	0	-8	x	x	x	x	x	x
OC[C@@H]1Nc2ccc(-c3cccc(F)c3)cc2[C@H]2[C@@H]1CCN2Cc1ccc(F)cc1	-2	-68	103*	x	108*	115*	26	103*
Cc1noc(C)c1S(=O)(=O)N(C)C[C@H]1OCCCC[C@@H](C)Oc2ccc(NC(=O)Nc3ccc(C(F)(F)F)cc3)cc2C(=O)N([C@@H](C)CO)C[C@@H]1C	0	-94*	99*	2	106*	116*	30	35*
COCC#Cc1ccc([C@H]2[C@@H](CO)N3CCCCN(C(=O)Nc4cc(F)ccc4F)C[C@H]23)cc1	1	-52	101*	x	104*	62	-1	89*
C[C@@H]1CN([C@@H](C)CO)S(=O)(=O)c2ccc(C#CC3CCCC3)cc2O[C@H]1CN(C)C(=O)Cc1ccccc1	-1	u	x	0	x	x	x	x
Cc1ccc(S(=O)(=O)Nc2ccc3c(c2)C(=O)N([C@H](C)CO)C[C@H](C)[C@H](CN(C)C(=O)Nc2ccc(C(F)(F)F)cc2)OCCCC[C@@H](C)O3)cc1	1	-51	103*	3	104*	54	40*	48*
COc1cccc(-c2cnc3c(c2)C(=O)N([C@H](C)CO)C[C@H](C)[C@H](CN(C)Cc2cccc(C)c2)O3)c1	-3	-12	96*	-1	90	17	9	u
CCC(=O)N1CCC2(CC1)CN(CC1CCCCC1)[C@H](CO)c1c2c2ccc(OC)cc2n1C	x	42	x	x	x	x	x	x
C[C@H](CO)N1C[C@H](C)[C@@H](CN(C)Cc2ccc(C(F)(F)F)cc2)Oc2ccc(N(C)C)cc2CC1=O	0	-17	133*	1	108*	97*	4	72*
CC(=O)N1[C@@H](CO)[C@H](c2ccccc2)[C@@H]1CN(CC1CCC1)C(=O)CN(C)C	3	-18	83	x	x	x	x	x
COc1ccc(-c2ccc3c(c2)[C@@H]2[C@@H](CCN2S(=O)(=O)C2=NC(C)C=N2)[C@@H](CO)N3C)cc1 (stereo partly specified)	3	-18	u	x	103*	80	-17	-1
Cc1cccc(-c2ccc([C@H]3[C@@H](CO)N4CCCCN(S(=O)(=O)c5cccc(C)c5)C[C@H]34)cc2)c1	1	-85*	100*	x	88	106*	50*	103*
COc1ccc(C)cc1NC(=O)c1ccc(OCC(=O)Nc2ccccc2C(F)(F)F)cc1	x	x	x	0	x	x	x	x
O=C(C[C@@H]1CC[C@@H]2[C@H](COC[C@@H](O)CN2C(=O)C2CCOCC2)O1)NCc1ccncc1	x	-6	-2	x	x	x	x	x
CN1C(=O)c2cc(NC(=O)c3cccc(Cl)c3)ccc2OC[C@@H]2O[C@@H](CC(=O)NC3CCCCC3)CC[C@@H]21	1	-42	87	x	x	x	x	x
COCC#Cc1ccc2c(c1)O[C@@H](CN(C)CC1CCCCC1)[C@@H](C)CN([C@@H](C)CO)S2(=O)=O	-1	-70	105*	-2	102*	85	11	40*
CN(C)C(=O)c1ccc(-c2ccc(C3[C@@H]4CN(S(=O)(=O)c5ccccc5F)C[C@H]3N4)cc2)cc1 (stereo partly specified)	0	-9	x	x	x	x	x	x
O=C(C[C@H]1C=C[C@H](NC(=O)Nc2ccc3c(c2)OCO3)[C@@H](CO)O1)NCc1ccccc1	0	17	41	0	x	x	x	x
COc1ccc(S(=O)(=O)N(C)C[C@H]2OCCCC[C@H](C)Oc3ccc(NC(=O)Cc4ccccc4)cc3C(=O)N([C@@H](C)CO)C[C@@H]2C)cc1	-4	-83*	u	x	107*	43	-10	-18
COCC(=O)N1CC[C@@H]2[C@@H](CO)N(C)c3ccc(-c4cccc(OC)c4)cc3[C@@H]21	1	1	97*	x	108*	76	9	2
